# Reference: ChEMBL document CHEMBL3286116, “Synthesis, biological evaluation and structure-activity correlation study of a series of imidazol-based compounds as Candida albicans inhibitors” (Eur J Med Chem, 2014)
# Key:
# Cryptococcus neoformans [1] = assay: Antifungal activity against Cryptococcus neoformans PMC 2123 after 72 hrs by CLSI broth microdilution method; format: functional; conditions: PMC 2123, 72 h
# How it was run: (§1)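 Cryptococcus neoformans tested by CLSI broth microdilution in RPMI 1640, with serial two-fold dilutions from DMSO stocks at 100× the top concentration, final 0.125–64. Inoculum was 1.0–1.5 × 10^3 cells mL−1 at 35 °C, with growth read at 72 h. MIC is the lowest concentration with ≥50% growth inhibition versus control. Median of five replicates, plus geometric mean.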
# Candida albicans [2] = assay: Antifungal activity against Candida albicans ATCC 10231 after 48 hrs by CLSI broth microdilution method; format: functional; conditions: ATCC 10231, 48 h
# How it was run: (§2)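 Yeast CLSI broth microdilution (M27-A3). Compounds dissolved in DMSO at 100× the top test concentration, then diluted as serial two-fold dilutions in RPMI 1640 to final 0.125–64. Inoculum was 1.0–1.5 × 10^3 cells mL−1, incubated at 35 °C and read for growth at 48 h. MIC is the lowest concentration giving ≥50% growth inhibition versus growth control. Reported as the median of five replicates and as the geometric mean.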
# Nannizzia gypsea [3] = assay: Antifungal activity against Microsporum gypseum PMC 7303 after 72 hrs by CLSI broth microdilution method; format: functional; conditions: PMC 7303, 72 h
# How it was run: (§3)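 Dermatophytes tested by CLSI broth microdilution for filamentous fungi (M38-A2). Serial two-fold dilutions of DMSO-dissolved compound in RPMI 1640, final 0.125–64. Inoculum was 0.4–5 × 10^4 CFU mL−1, incubated at 35 °C and read at 72 h. MIC80 is the lowest concentration giving ≥80% growth inhibition versus growth control. Median of five replicates, plus geometric mean.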
# Candida albicans [4] = assay: Antifungal activity against Candida albicans ATCC 10261 after 48 hrs by CLSI broth microdilution method; format: functional; conditions: ATCC 10261, 48 h; how it was run: as §2
# [5] = tested on: Trichophyton mentagrophytes; assay: Antifungal activity against Trichophyton mentagrophytes PMC 6509 after 72 hrs by CLSI broth microdilution method; format: functional; conditions: PMC 6509, 72 h; how it was run: as §3
# Nakaseomyces glabratus [6] = assay: Antifungal activity against Candida glabrata PMC 0805 after 48 hrs by CLSI broth microdilution method; format: functional; conditions: PMC 0805, 48 h; how it was run: as §2
# Cryptococcus neoformans [7] = assay: Antifungal activity against Cryptococcus neoformans PMC 2103 after 72 hrs by CLSI broth microdilution method; format: functional; conditions: PMC 2103, 72 h; how it was run: as §1
# Candida tropicalis [8] = assay: Antifungal activity against Candida tropicalis PMC 0910 after 48 hrs by CLSI broth microdilution method; format: functional; conditions: PMC 0910, 48 h; how it was run: as §2
# [9] = tested on: Trichophyton mentagrophytes; assay: Antifungal activity against Trichophyton mentagrophytes PMC 6503 after 72 hrs by CLSI broth microdilution method; format: functional; conditions: PMC 6503, 72 h; how it was run: as §3
# [10] = tested on: Trichophyton mentagrophytes; assay: Antifungal activity against Trichophyton mentagrophytes PMC 6531 after 72 hrs by CLSI broth microdilution method; format: functional; conditions: PMC 6531, 72 h; how it was run: as §3
# [11] = tested on: Trichophyton mentagrophytes; assay: Antifungal activity against Trichophyton mentagrophytes PMC 6515 after 72 hrs by CLSI broth microdilution method; format: functional; conditions: PMC 6515, 72 h; how it was run: as §3
# Cryptococcus neoformans [12] = assay: Antifungal activity against Cryptococcus neoformans PMC 2102 after 72 hrs by CLSI broth microdilution method; format: functional; conditions: PMC 2102, 72 h; how it was run: as §1
# Pichia kudriavzevii [13] = assay: Antifungal activity against Candida krusei PMC 0613 after 48 hrs by CLSI broth microdilution method; format: functional; conditions: PMC 0613, 48 h; how it was run: as §2
# Candida parapsilosis [14] = assay: Antifungal activity against Candida parapsilosis DSM 11224 after 48 hrs by CLSI broth microdilution method; format: functional; conditions: Lodderomyces parapsilosis, DSM 11224, 48 h; how it was run: as §2
# Candida albicans [15] = assay: Antifungal activity against Candida albicans ATCC 20891 after 48 hrs by CLSI broth microdilution method; format: functional; conditions: ATCC 20891, 48 h; how it was run: as §2
# Cryptococcus neoformans [16] = assay: Antifungal activity against Cryptococcus neoformans PMC 2111 after 72 hrs by CLSI broth microdilution method; format: functional; conditions: PMC 2111, 72 h; how it was run: as §1
# Candida albicans [17] = assay: Antifungal activity against Candida albicans PMC 1011 after 48 hrs by CLSI broth microdilution method; format: functional; conditions: PMC 1011, 48 h; how it was run: as §2
# [18] = tested on: Trichophyton mentagrophytes; assay: Antifungal activity against Trichophyton mentagrophytes PMC 6552 after 72 hrs by CLSI broth microdilution method; format: functional; conditions: PMC 6552, 72 h; how it was run: as §3
# Nannizzia gypsea [19] = assay: Antifungal activity against Microsporum gypseum PMC 7331 after 72 hrs by CLSI broth microdilution method; format: functional; conditions: PMC 7331, 72 h; how it was run: as §3
# Candida albicans [20] = assay: Antifungal activity against Candida albicans ATCC 90028 after 48 hrs by CLSI broth microdilution method; format: functional; conditions: ATCC 90028, 48 h; how it was run: as §2
# Candida albicans [21] = assay: Antifungal activity against Candida albicans ATCC 76615 after 48 hrs by CLSI broth microdilution method; format: functional; conditions: ATCC 76615, 48 h; how it was run: as §2
# Cryptococcus neoformans [22] = assay: Antifungal activity against Cryptococcus neoformans PMC 2107 after 72 hrs by CLSI broth microdilution method; format: functional; conditions: PMC 2107, 72 h; how it was run: as §1
# Pichia kudriavzevii [23] = assay: Antifungal activity against Candida krusei DSM 6128 after 48 hrs by CLSI broth microdilution method; format: functional; conditions: DSM 6128, 48 h; how it was run: as §2
# [24] = Cytotoxicity against human A549 cells after 48 hrs by MTT assay; format: cell-based
# How it was run: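 A549 cells (ATCC CCL-185) seeded at 2 × 10^4/well in phenol-red-free RPMI 1640 with 10% FBS, L-glutamine, penicillin and streptomycin, at 37 °C and 5% CO2. Exposed 48 h to DMSO-dissolved compounds (final 16–256; at least five concentrations, triplicate). MTT added for 3–4 h, crystals solubilized, OD read at 570 nm. CC50 taken versus the DMSO control. Mean ± SD of two independent experiments.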
# Candida tropicalis [25] = assay: Antifungal activity against Candida tropicalis DSM 11953 after 48 hrs by CLSI broth microdilution method; format: functional; conditions: DSM 11953, 48 h; how it was run: as §2
# Cryptococcus neoformans [26] = assay: Antifungal activity against Cryptococcus neoformans DSM 11959 after 72 hrs by CLSI broth microdilution method; format: functional; conditions: DSM 11959, 72 h; how it was run: as §1
# Candida albicans [27] = assay: Antifungal activity against Candida albicans ATCC 3153 after 48 hrs by CLSI broth microdilution method; format: functional; conditions: ATCC 3153, 48 h; how it was run: as §2
# Cryptococcus neoformans [28] = assay: Antifungal activity against Cryptococcus neoformans PMC 2136 after 72 hrs by CLSI broth microdilution method; format: functional; conditions: PMC 2136, 72 h; how it was run: as §1
# Candida albicans [29] = assay: Antifungal activity against Candida albicans ATCC 24433 after 48 hrs by CLSI broth microdilution method; format: functional; conditions: ATCC 24433, 48 h; how it was run: as §2
# Candida parapsilosis [30] = assay: Antifungal activity against Candida parapsilosis ATCC 22019 after 48 hrs by CLSI broth microdilution method; format: functional; conditions: Lodderomyces parapsilosis, ATCC 22019, 48 h; how it was run: as §2
# Cryptococcus neoformans [31] = assay: Antifungal activity against Cryptococcus neoformans PMC 2115 after 72 hrs by CLSI broth microdilution method; format: functional; conditions: PMC 2115, 72 h; how it was run: as §1
# Nannizzia gypsea [32] = assay: Antifungal activity against Microsporum gypseum DSM 3824 after 72 hrs by CLSI broth microdilution method; format: functional; conditions: DSM 3824, 72 h; how it was run: as §3
# [33] = tested on: Trichophyton mentagrophytes; assay: Antifungal activity against Trichophyton mentagrophytes DSM 4870 after 72 hrs by CLSI broth microdilution method; format: functional; conditions: DSM 4870, 72 h; how it was run: as §3
# Nakaseomyces glabratus [34] = assay: Antifungal activity against Candida glabrata PMC 0807 after 48 hrs by CLSI broth microdilution method; format: functional; conditions: PMC 0807, 48 h; how it was run: as §2
smiles,measurement,setting,value
O=C(OC(Cn1ccnc1)c1ccc(F)cc1)N1CCN(c2ccc(Cl)cc2)CC1 (centres undefined),MIC50,Cryptococcus neoformans [1],4 µg/mL
same,MIC50,Candida albicans [2],2 µg/mL
same,MIC80,Nannizzia gypsea [3],16 µg/mL
same,MIC50,Candida albicans [4],1 µg/mL
same,MIC80,[5],16 µg/mL
same,MIC50,Nakaseomyces glabratus [6],2 µg/mL
same,MIC50,Cryptococcus neoformans [7],2 µg/mL
same,MIC50,Candida tropicalis [8],2 µg/mL
same,MIC80,[9],16 µg/mL
same,MIC80,[10],8 µg/mL
same,MIC80,[11],8 µg/mL
same,MIC50,Cryptococcus neoformans [12],4 µg/mL
same,MIC50,Pichia kudriavzevii [13],1 µg/mL
same,MIC50,Candida parapsilosis [14],0.25 µg/mL
same,MIC50,Candida albicans [15],0.5 µg/mL
same,MIC50,Cryptococcus neoformans [16],4 µg/mL
same,MIC50,Candida albicans [17],0.5 µg/mL
same,MIC80,[18],32 µg/mL
same,MIC80,Nannizzia gypsea [19],4 µg/mL
same,MIC50,Candida albicans [20],0.5 µg/mL
same,MIC50,Candida albicans [21],8 µg/mL
same,MIC50,Cryptococcus neoformans [22],1 µg/mL
same,MIC50,Pichia kudriavzevii [23],8 µg/mL
same,CC50 at 48 h,[24],78.4 µg/mL
same,MIC50,Candida tropicalis [25],2 µg/mL
same,MIC50,Cryptococcus neoformans [26],4 µg/mL
same,MIC50,Candida albicans [27],8 µg/mL
same,MIC50,Cryptococcus neoformans [28],4 µg/mL
same,MIC50,Candida albicans [29],4 µg/mL
same,MIC50,Candida parapsilosis [30],2 µg/mL
same,MIC50,Cryptococcus neoformans [31],4 µg/mL
same,MIC80,Nannizzia gypsea [32],16 µg/mL
same,MIC80,[33],16 µg/mL
same,MIC50,Nakaseomyces glabratus [34],8 µg/mL
